# core dimer inh – inhibitors of HCV core protein dimerization, primary screen, biochemical, TR-FRET, high-throughput; TR-FRET GST/Flag-core106 dimerization, 1536-well; inhibition, % at 5 µM; 300,000 compounds, 0.33% hits; AID 1899, 2009;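 active means inhibition above the mean of all tested compounds plus 3 SD, set per screening campaign, cut at about 45% in these data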
#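 assay system = GST-tagged and Flag-tagged HCV core protein residues 1-106 | controls = unlabelled core106 and no-GST-core106 wells | incubation = compound-protein-antibody incubation 4 h at 22.5 °C | probe or stimulus = Eu donor and XL665 acceptor anti-tag antibodies | read-out = % inhibition based on acceptor/donor emission ratio | signal = TR-FRET 671 and 617 nm emission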
# HSF-1 act – HSF-1 activators, primary screen, NIH3T3-HGL cells, MG132 stress, luminescence, single point | NIH3T3-HGL HSF-1 luciferase reporter, 8 h; 100% = twice DMSO control signal | activation, % at 9 µM | 300,000 compounds, 1.7% hits | AID 504408, 2011;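 active means mean replicate activation of at least 50% with a set share of replicates each reaching 50%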;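 further: 0% = median of the neutral control wells and 100% = twice that signal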
# PHOSPHO1 inh – PubChem AID 1565. 290,000 compounds, 1.1% hits. Phosphoethanolamine/phosphocholine phosphatase (Homo sapiens), Q8TCT1. inhibition, % at 13.3 µM. recombinant PHOSPHO1, absorbance phosphatase assay; in the data active means inhibition above about 60%
# Target sequence (Q8TCT1 whole entry, looked up): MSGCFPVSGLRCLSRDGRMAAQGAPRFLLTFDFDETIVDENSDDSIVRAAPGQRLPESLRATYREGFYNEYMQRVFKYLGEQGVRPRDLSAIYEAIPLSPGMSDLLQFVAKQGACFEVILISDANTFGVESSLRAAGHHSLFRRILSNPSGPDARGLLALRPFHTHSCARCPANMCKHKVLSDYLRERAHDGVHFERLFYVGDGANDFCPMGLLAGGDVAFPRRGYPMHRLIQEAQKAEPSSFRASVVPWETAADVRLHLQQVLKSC
# ALR H2O2 inh – inhibitors of human ALR sulfhydryl oxidase, primary screen, biochemical, H2O2 detection, HRP-luminol luminescence, single point. purified ALR, DTT oxidation. AID 485317, 2010. FAD-linked sulfhydryl oxidase ALR (Homo sapiens), P55789. inhibition, % (no concentration beside the values). 290,000 compounds, 3.8% hits;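 active means mean replicate inhibition above about 79%, with every replicate also reaching it, limit read from the data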
# Target sequence (P55789 whole entry, looked up): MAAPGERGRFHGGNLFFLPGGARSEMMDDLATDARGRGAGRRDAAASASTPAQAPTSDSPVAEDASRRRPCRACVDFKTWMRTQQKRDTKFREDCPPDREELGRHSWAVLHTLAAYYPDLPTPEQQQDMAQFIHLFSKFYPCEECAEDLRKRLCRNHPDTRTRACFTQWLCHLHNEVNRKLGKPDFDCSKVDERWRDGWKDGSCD
# AI-2 QS modul – Vibrio harveyi AI-2 quorum sensing modulators, primary screen, JMH597 strain, luminescence/OD600 ratio | Vibrio harveyi JMH597 AI-2 luminescence/OD600 ratio, 9 h; hits give low values; strain lacks LuxN and CqsS sensors; 0 = neutral-control median | activity change, % at 7.5 µM | 300,000 compounds, 0.4% hits; in the data active means activity change below about -75%, passing the limit was not always enough;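 further: luminescence divided by OD600 gain over 9 h not by final OD600 alone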
# HSF1 inh – HSF1 inhibitors in luciferase reporter cells, primary screen, cell-based, NIH3T3, luminescence | activity change, negative = inhibition, % at 7.5 µM (by protocol) | NIH3T3-HGL HSE-luciferase, MG132-induced, luminescence 8 h; hits give low values | 300,000 compounds, 0.77% hits | AID 2098, 2009;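 active means more than half of replicate wells show activity change below -50%, luminescence cut by over half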;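 further: luciferase reports HSF-1 transcriptional activity via heat shock element; 0% = median of DMSO wells and -100% = zero luminescence signal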
# * marks the source's active call; other numbers are inactive results; / = no result given. Rows were chosen to be rich in hits. Some 6.8% of all compounds tested hit in one or more screens of this group.
SMILES,core dimer inh,HSF-1 act,PHOSPHO1 inh,ALR H2O2 inh,AI-2 QS modul,HSF1 inh
CCCCCCC(=O)Nc1nc(C)c(-c2csc(Nc3cc(OC)ccc3OC)n2)s1,-6.0,-53.9,76.8*,-6.1,3.0,-39.0
O=c1cc(CN2CCN(c3ccc(F)cc3)CC2)nc2sccn12,5.2,0.6,-3.3,98.0*,4.4,-6.7
CCCc1cc(=O)oc2c3c(cc(OCC(=O)N[C@@H](CSC)C(=O)O)c12)OC(C)(C)CC3,/,-28.0,39.4,-1.4,18.6,-9.8
COc1ccc(C(=O)c2ccc([N+](=O)[O-])cc2Cl)cc1,1.1,18.4,-1.3,-28.3,11.6,9.8
COc1ccccc1NC(=S)NNC(=O)c1ccc(O)cc1,-1.9,16.7,70.9*,99.3*,2.8,13.2
CC(C)(C)c1cccc(/C=N/O)c1O,-3.4,65.6*,-12.9,/,12.1,21.4
COc1cc(C(=O)N/N=C/c2cn(Cc3ccccc3)c3ccccc23)ccc1O,/,0.4,6.1,84.6*,6.8,-2.5
CCS(=O)(=O)N1Cc2ccccc2CC1C(=O)Nc1ccc(NC(C)=O)cc1 (stereo not given),43.5,4.3,12.1,-4.0,13.5,-0.6
COC(=O)C(=O)/C=C(\O)c1c(C)cc(C)cc1C,0.6,7.3,27.3,-9.0,18.5,-6.6
O=C(Nc1ccc(N2CCCCC2)cc1)C1CCCN1S(=O)(=O)c1ccc(F)cc1 (stereo not given),/,/,/,80.2*,/,/
Cc1cc(C(=O)O)cc(S(=O)(=O)Nc2c(C)nn(C)c2C)c1C,/,/,/,-11.5,/,/
Cc1ccc(/C=c2\sc3nc(-c4cccnc4)nn3c2=O)cc1,12.2,4.5,-24.6,91.3*,6.6,7.7
Cc1occc1C(=O)N1CCCC(Nc2ccc(F)c(F)c2)C1 (stereo not given),0.3,14.8,13.7,50.4,17.4,-5.1
COc1ccc(C2CC(c3ccccc3)=NN2c2ccc(Cl)c(C(=O)O)c2)cc1 (stereo not given),23.2,12.1,-10.7,98.4*,-3.1,-8.8
O=C(N/C(=C\c1ccc(Cl)cc1)C(=O)N1CCOCC1)c1ccc([N+](=O)[O-])cc1,-3.3,9.5,80.3*,-30.9,16.3,-2.6
CCOc1cc(-c2c(C#N)c(N)nc3c2CCCC3C)ccc1O (stereo not given),5.7,11.1,10.9,97.6*,-3.4,3.3
CCN(CC)S(=O)(=O)c1ccc(/C=C/C(=O)OCC(=O)Nc2cccnc2Cl)cc1,/,/,/,2.1,/,/
Cc1ccc(N2C(=O)[C@@H]3[C@H](C2=O)C2CCCN2[C@@H]3C(=O)c2ccccc2)cc1 (stereo not given in full),57.6*,28.5,-29.1,1.7,32.9,11.6
Cc1nnc(N/N=C/c2cccc(OCc3ccc(Cl)c(Cl)c3)c2)n1N,-10.0,128.5*,-12.5,-8.7,13.4,83.4
COc1cccc(-c2noc(-c3cccs3)n2)c1,1.1,53.8*,-10.0,/,11.4,23.1
CN(C)/C=C/C(=O)c1cc(F)cc(C(F)(F)F)c1,1.1,4.3,39.4,1.8,18.1,6.5
CSc1ccccc1C(=O)Nc1ccc(C)cc1C,4.9,13.8,29.9,-5.3,15.5,-8.9
Cc1cc(Cl)ccc1C(=O)C1CCCN(C(=O)c2cncs2)C1 (stereo not given),-3.5,-0.7,7.9,-4.7,7.0,1.8
NC(=O)CC[C@H](NC(=O)c1ccc(F)cc1)C(=O)OCC(=O)Nc1ccc(N2CCOCC2)cc1,2.4,3.7,8.8,62.5,10.4,-9.8
COC(=O)C1(Cc2ccccc2)NC(c2ccccc2C)C2C(=O)N(c3ccc4c(c3)OCO4)C(=O)C21 (stereo not given),21.3,-79.9,-1.2,-0.5,16.8,-73.3*
SMILES,core dimer inh,HSF-1 act,PHOSPHO1 inh,ALR H2O2 inh,AI-2 QS modul,HSF1 inh
Cc1ccc(/C=C/c2nc3ccccc3s2)s1,-7.7,-76.2,3.2,-3.4,20.1,-74.7*
O=C(O)c1ccccc1NC(=O)c1cc(-c2ccccc2)nc2ccccc12,16.9,-3.4,27.9,98.2*,39.5,1.4
CCOc1cc(/C=N/NC(=O)CCn2nnc3ccccc32)ccc1O,-4.6,-34.7,10.6,99.5*,-1.5,-11.4
CCN(CC)c1ccc(/C=C(/C#N)C(=O)NC(C)C)o1,-30.9,-3.6,32.3,98.8*,5.7,-2.8
Cc1ccc2nc(SCC(=O)NCc3ccc(F)cc3)[nH]c2c1,-16.0,64.7*,0.8,-5.5,-1.8,19.9
CC(C)C(=O)N=C1SC2CS(=O)(=O)CC2N1Cc1ccccc1 (stereo not given),6.8,-2.1,-0.5,-1.8,18.0,-7.4
COc1ccc(CNCC(=O)Nc2cccc(S(N)(=O)=O)c2)cc1,4.7,-1.3,34.9,-17.8,31.8,-3.9
Cc1nn(Cc2cccc(C(=O)NN)c2)c(C)c1Cl,-2.6,2.9,37.4,96.9*,-3.4,-8.8
Cc1ccc(S(=O)(=O)Nc2nc(-c3ccc(F)cc3)cs2)cc1,5.9,42.6,15.7,34.6,-91.9*,4.5
COc1cc(/C=C2\SC(N3CCC(C)CC3)=NC2=O)ccc1O,-4.4,45.5,20.3,90.4*,26.5,12.1
COc1ccccc1CN1CC(C(=O)NCc2c(F)ccc(C)c2F)CCC1=O (stereo not given),-11.2,30.5,24.0,-12.3,31.0,24.1
O=C(Nc1cccc([N+](=O)[O-])c1)c1ccccc1,-3.1,10.6,-1.3,-6.0,5.1,-4.6
COc1ccc(/C=C2/C(=O)ON=C2C)cc1Br,-4.2,7.2,15.9,2.9,11.0,2.7
CC(=O)N(/N=C1\Sc2ccccc2C1=O)c1ccccc1C,29.4,26.5,-122.7,/,12.6,16.7
O=C(CNC(=O)c1cccs1)NCC(=O)OCC(=O)c1ccc([N+](=O)[O-])cc1,-5.2,4.5,-14.1,95.9*,27.4,-0.9
CCCc1ccc(NC(=O)C2CCCN(c3cnccn3)C2)cc1 (stereo not given),-1.7,61.0*,34.4,1.9,3.1,24.9
CCOCCCN(C(=O)c1snc(C(N)=O)c1N)C(C(=O)NC1CCCC1)c1ccc(F)cc1 (stereo not given),7.7,5.6,10.2,-9.3,18.2,8.5
O=C1CCCC/C=C\C[C@H](CC(=O)N(CCO)Cc2ccccc2)C(=O)NCCO1,/,/,/,-4.2,/,/
O=C(CSc1nc(=O)n(CCCN2CCOCC2)c2c1CCC2)Nc1ccccc1F,-1.1,-1.7,/,10.3,0.1,1.3
CCCCN(C(=O)CSCC(=O)Nc1ccc(C)cc1)c1c(N)n(CC(C)C)c(=O)[nH]c1=O,/,/,/,-4.7,/,/
Cc1ccc(S(=O)(=O)N2CCC(C(=O)Nc3nnc(-c4ccco4)s3)CC2)cc1,-1.1,12.2,-16.2,2.2,17.1,5.5
Cc1nnsc1C(=O)N1CCC(CO)(Cc2ccccc2Cl)CC1,-2.2,4.4,27.7,/,9.2,-3.6
